Rows were chosen to be rich in hits. Some 2.3% of all compounds tested hit in one or more screens of this group.
TRPC4 agonist: TRPC4 (mouse) channel activation; Q9QUQ5; HEK293 TRPC4beta/mu-opioid, Fluo4 calcium fluorescence; stronger effect = higher value; B-score at 10 µM; 310,000 tested, 0.49% active; AID 2237;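 active = B-score above 5 SD of library B-scores, and initial fluorescence ratio not above library mean plus 5 SD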;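 note: positive B-score marks a calcium rise read as TRPC4 activation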
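Assay system: HEK293 cells stably co-expressing mouse TRPC4beta and mu-opioid receptor / Timing: Fluo4 dye loading 45 min at room temperature, 110 s recording / Signal: Fluo4 calcium-sensitive dye fluorescence, kinetic, 1 Hz baseline / Read-out: integrated baseline-normalised fluorescence ratio, converted to per-well B score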
TRPC4 inh: blocks the mouse TRPC4 cation channel; Q9QUQ5; HEK293 TRPC4beta/mu-opioid, DAMGO-evoked Fluo4 calcium flux; stronger effect = lower value; B-score at 10 µM; 300,000 tested, 0.39% active;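 active = B-score over 3 SD under the library average, no early fluorescence shift, positive overall ratio signal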
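material = TRPC4beta/mu-opioid receptor HEK293 cell line | probe or stimulus = sequential submaximal and maximal DAMGO stimulation | compound dosing = one concentration per compound | measured by = Fluo4 Ca2+ flux fluorescence | evaluation = integrated fluorescence ratio relative to baseline, converted to per-well B score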
TRPC6 inhibitor: mouse TRPC6 channel inhibition; Q61143; HEK293-TRPC6, membrane potential dye, ACh-evoked depolarization; stronger effect = lower value; B-score at 10 µM; 310,000 tested, 1.1% active;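 active = B-score under library mean minus 3 SD, initial fluorescence not abnormally high, positive integrated signal ratio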;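 note: B-score derived from integrated fluorescence ratio over the kinetic read; more negative B-score means stronger inhibition of depolarization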
CR mimetic SO: caloric restriction mimetics inhibiting age-related superoxide in yeast. S. cerevisiae aged cells, superoxide DHE fluorescence; stronger effect = lower value. superoxide response (% of plate mean), % at 10 µM. 330,000 tested, 0.18% active;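 active = superoxide response under a set limit, about three screen SD below normal, cut at about 65% in these data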;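 note: yeast aged for seven days with compound at 30 °C before DHE staining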
TRPC4 potent: allosterically enhances the mouse TRPC4 cation channel. AID 2227. 310,000 tested, 0.42% active. B-score at 10 µM. HEK293 TRPC4beta/mu-opioid, DAMGO EC20, Fluo-4 Ca2+ flux; stronger effect = higher value;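 active = B-score of calcium response area above 5 SD of library B-scores, with initial fluorescence ratio within 5 SD of library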
TRPC6 act: mouse TRPC6 channel activation; 310,000 tested, 0.13% active; AID 2550; HEK293-TRPC6 membrane potential dye fluorescence; stronger effect = higher value; B-score at 10 µM;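 active = B-score of the integrated fluorescence ratio above library mean plus 3 SD, and starting fluorescence ratio within library mean plus 5 SD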;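 note: higher score means more depolarization so channel activation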
Each line names hits and unclear results; the compound was inactive in the other large screens.

Cc1ccc(NC(=O)CNc2ccc(Cl)c(Cl)c2)cc1S(=O)(=O)N(C)C	none
O=[N+]([O-])c1ccc(N2CCN(CCO)CC2)c2ncccc12	TRPC4 agonist 56, TRPC4 potent 21
CN1CCCN(S(=O)(=O)c2ccc(Cl)c(Cl)c2)CC1	TRPC4 potent 12 (no result: CR mimetic SO)
Cc1nc2ccccc2c(N)c1C(=O)/C=C/c1ccccc1	none
O=S(=O)(Nc1cccc(CCc2ccccn2)c1)c1cc(Cl)ccc1Cl	TRPC4 potent 13
CCc1c(O)nc(SCC(=O)Nc2ccccc2OC)n(-c2ccccc2C)c1=O	none
C=CCOc1ccc(CN(C)Cc2nc3cc(C(F)(F)F)ccc3c(=O)[nH]2)cc1	TRPC4 potent 15
CN(C)CCCN(C(=O)c1ccc(S(=O)(=O)N2CCCC2)cc1)c1nc2c(F)cc(F)cc2s1	TRPC4 inh -9
O=C(NCC(=O)N(CCN1CCOCC1)C(C(=O)NC1CCCC1)c1cccs1)c1ccco1 (centres undefined)	none
CCOC(=O)c1cc2c(=O)n3ccccc3nc2n(C(C)C)c1=NC(=O)c1ccncc1	none
COc1ccc(NC(c2ccccc2)c2ccncc2)cc1 (centres undefined)	none
OCC1(CCc2ccccc2)CCN(Cc2cccn2-c2cccnc2)CC1	TRPC4 agonist 57
CC(C)CN(C(=O)COC(=O)COc1ccc2ccccc2c1)c1c(N)n(Cc2ccccc2)c(=O)[nH]c1=O	TRPC4 potent 16
Nc1c2c(nc3sc4c(c13)CCCCC4)CCCCC2	TRPC4 inh -5
O=C(C1=C[C@@H](C2CC2)C[C@@H](OCCCCO)O1)N1CCOCC1	none
CC(=O)N1CCc2cc(Br)cc(S(=O)(=O)NCCCN(C)Cc3ccccc3)c21	TRPC4 agonist 119
OCC1(Cc2ccc(Cl)cc2)CCN(Cc2ccccc2F)CC1	TRPC4 inh -6
CCn1c(NCc2ccco2)nc2ccccc21	TRPC4 potent 54
CC(C)CCNC(=O)CCn1c(=S)oc2ccccc21	none
CN(C)CCCNc1c2c(nc3ccccc13)CCC2	none
CCOCCCn1cnc2c(c1=O)c1nc3ccccc3nc1n2-c1ccc(C)cc1	TRPC4 inh -8
CCCCn1nnnc1SCC(=O)Nc1ccc2c(c1)OCCO2	none
COc1ccc(C)cc1NC(=O)NNC(=O)C1CCC(C(C)(C)C)CC1 (centres undefined)	none
Cc1nc(N2CCCCC2)c(C#N)c(C)c1[N+](=O)[O-]	TRPC4 inh -5
CCCc1nc2ccccc2n1CCOC	none
CCN(CCNC(=O)C1CCCN(c2ncnc3c2nc2n3CCCCC2)C1)Cc1ccccc1 (centres undefined)	TRPC4 potent 19
Nc1ccc(C(=O)OCC(=O)N2c3ccccc3Sc3ccccc32)cc1[N+](=O)[O-]	none (no result: TRPC4 agonist, TRPC4 inh, TRPC6 inhibitor, TRPC4 potent, TRPC6 act)
Cc1cc(NC(=O)CSc2nnc(Cn3c(=O)sc4ccccc43)n2-c2ccccc2C)no1	none
Cc1nn(-c2ccccc2)c2c1C(=O)N(Cc1ccccc1)C(=O)C(C)(C)C2	none
CCC(=O)N1CCc2cc(S(=O)(=O)NCCN3CCCCC3CC)ccc21 (centres undefined)	TRPC4 inh -9
Cc1nc2ccccc2n1Cc1ccc(Br)cc1	TRPC4 inh -6
c1ccc(-c2nc(NCc3cccnc3)c3ccccc3n2)cc1	TRPC4 inh -6
O=c1c2c(-c3ccccc3)csc2ncn1/N=C/c1cccc([N+](=O)[O-])c1O	TRPC4 agonist 68, TRPC4 inh -8
Cc1cc(C)c(NC2=NCC(=O)N2C2CCCCC2)c(C)c1	none
Cc1cc(C)cc(N/C(N)=N/c2nc(C)cc(C)n2)c1	TRPC4 inh -6
CCOC(=O)c1c(NC(=O)C2CCCO2)sc2c1CCC2 (centres undefined)	TRPC4 potent 15
Cc1cc(NC(=O)c2cc(-c3cccs3)nc3ccccc23)no1	TRPC4 inh -6
CC1CN(C)C(C)c2c1oc1ccc(N)cc21 (centres undefined)	TRPC4 agonist 239
O=C(CNS(=O)(=O)c1ccc([N+](=O)[O-])cc1)N/N=C\c1ccc(O)cc1	TRPC4 potent 12
O=C(NNc1ccc([N+](=O)[O-])cc1)C1CC1c1ccccc1 (centres undefined)	none
CC1Cc2nc(SCC(N)=O)n(Cc3ccccc3)c(=O)c2S1 (centres undefined)	none
Cc1cccc(C)c1NC(=O)c1ccc(-n2cncn2)nc1	none
CCCCN(CC)S(=O)(=O)c1ccc(C(=O)Nc2nnc(-c3cccs3)o2)cc1	TRPC4 agonist 67
CC(C)c1ccc(/C=C/C(=O)CCC(=O)O)cc1	none
Cc1ccc(S(=O)(=O)N2CCCCC2)cc1	none
COc1ccc(CNc2nc(-c3cccnc3)nn2C(=O)C(C)C)cc1	TRPC4 inh -5 (no result: CR mimetic SO)
Fc1ccc(-n2cc(CNCCc3cccnc3)c(-c3ccccc3Cl)n2)cc1	TRPC4 agonist 124
COc1cc(NC(=S)NCCc2ccccc2)c(OC)cc1NC(=O)CC(C)C	TRPC4 inh -6
Cc1ccc(C)n1-c1ncc(Br)cn1	TRPC4 potent 21
CSCC[C@H](NC(=O)OC(C)(C)C)C(=O)N/N=C/c1cccc2cccnc12	TRPC4 potent 10
O=C(COc1cccnc1[N+](=O)[O-])Nc1ccc(N2CCOCC2)cc1	none
CC(OC(=O)CCc1nc2ccccc2c(=O)[nH]1)C(=O)Nc1cccc(C(F)(F)F)c1 (centres undefined)	none (no result: TRPC4 agonist, TRPC4 inh, TRPC6 inhibitor, TRPC4 potent, TRPC6 act)
COc1ccc(C(CNC(=O)c2oc3ccc(OC)cc3c2C)N2CCCC2)cc1 (centres undefined)	TRPC4 agonist 72
CCCNc1nc2ccccc2n2c(C)nnc12	TRPC4 inh -6
CC(C)Sc1nc2ccc(N3C(=O)C4CCCCC4C3=O)cc2s1 (centres undefined)	none
CCCn1c(=O)c(C(=O)NNC(=O)c2ccccc2Cl)c(O)c2ccccc21	TRPC4 agonist 48
CCN1CCN(c2ccc(S(=O)(=O)N3CCCCC3)cc2NC(=O)Cc2c(F)cccc2Cl)CC1	TRPC4 potent 11
CCc1nc2ccccc2n1CCc1ccccc1	none
COCCc1nc2ccc(C(=O)NCc3cccc(-n4cccn4)c3)cc2o1	none
Cc1cc(C)c(C)c(S(=O)(=O)N2CCN(C(=O)CCC(=O)N3CCOCC3)CC2)c1C	none
Cc1cccc(C)c1NC(=S)N1CCCN(Cc2ccc(F)cc2)C1	none
